Data on 59 compounds can be found in ChEMBL document CHEMBL4622973, “Discovery of Potent Small-Molecule SIRT6 Activators: Structure-Activity Relationship and Anti-Pancreatic Ductal Adenocarcinoma Activity” (J Med Chem, 2020).

Assay [1] has as its target T1, NAD-dependent protein deacylase sirtuin-6 (Homo sapiens, UniProt Q8N6T7). The experiment in a line: Activation of N-terminal his-tagged human SIRT6 expressed in Escherichia coli M15 [pREP4] assessed as increase in peptide demyristoylation incubated for 120 mins using Ac-EALPKK(Myr)-AMC substrate by FDL assay relative to control. The method in brief:
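Demyristoylation: 1 µM recombinant SIRT6 preincubated with compound for 20 min at 37 °C in 50 mM Tris-HCl pH 8.0, BSA 1 mg/mL, 1 mM DTT, with 10 µM Ac-EALPKK(Myr)-AMC. Fluorescence read. Mean ± s.d., triplicate wells, three independent experiments.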

Assay [2] concerns the target T1, NAD-dependent protein deacylase sirtuin-6. The assay is described as follows: Activation of N-terminal his-tagged human SIRT6 expressed in Escherichia coli M15 [pREP4] assessed as increase in peptide demyristoylation at 20 uM incubated for 120 mins using Ac-EALPKK(Myr)-AMC substrate by FDL assay relative to control. The method in brief:
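Demyristoylation: 1 µM recombinant SIRT6 preincubated with compound for 20 min at 37 °C in 50 mM Tris-HCl pH 8.0, BSA 1 mg/mL, 1 mM DTT, with 10 µM Ac-EALPKK(Myr)-AMC. Started with 1 mM NAD and run 120 min at 37 °C. Developed 120 min at 37 °C with 5 mg/mL trypsin/8 mM nicotinamide. Fluorescence read. Mean ± s.d., triplicate wells, three independent experiments.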

T1 sequence (Q8N6T7 whole entry): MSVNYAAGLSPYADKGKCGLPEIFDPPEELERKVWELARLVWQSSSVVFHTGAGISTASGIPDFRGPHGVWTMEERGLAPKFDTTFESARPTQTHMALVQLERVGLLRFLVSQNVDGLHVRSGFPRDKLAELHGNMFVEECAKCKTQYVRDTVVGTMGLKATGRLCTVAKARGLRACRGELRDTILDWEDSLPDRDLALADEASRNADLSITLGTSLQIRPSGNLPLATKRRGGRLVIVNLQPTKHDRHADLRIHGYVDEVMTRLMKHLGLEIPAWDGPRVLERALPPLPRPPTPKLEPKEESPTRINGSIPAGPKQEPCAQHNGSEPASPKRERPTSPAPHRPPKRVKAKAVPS

For `COc1ccc(-c2cc(C(=O)NCc3ccc(F)cc3)c3ccccc3n2)cc1OC`, the EC1.5 in assay [1] stood at 19.5 µM. In addition, the Activity in assay [2] was 168%.

Regarding `COc1ccc(-c2cc(C(=O)Nc3ccc(F)c(Cl)c3)c3ccccc3n2)cc1OC`, the Activity in assay [2] came out at 108%.

For the compound `COc1ccc(-c2cc(C(=O)Nc3cc(O)c(C(C)(C)C)cc3C(C)(C)C)c3ccccc3n2)cc1OC`, in assay [2], the Activity worked out at 88.6%.

For `CCOC(=O)c1ccccc1NC(=O)c1cc(-c2ccc(OC)c(OC)c2)nc2ccccc12`, in assay [2], the Activity was found to be 118%.

Take `Cc1ccc(-c2cc(C(=O)Nc3cc(C(F)(F)F)ccc3Cl)c3ccccc3n2)cc1`: in assay [2], the Activity turned out to be 109%.

With `COc1ccc(-c2cc(C(=O)Nc3cc(C(F)(F)F)ccc3Cl)c3ccccc3n2)cc1OC`, in assay [1], the EC1.5 came to 2.84 µM. The Activity in assay [2] came out at 365%.

Turning to `Cc1ccc(-c2cc(C(=O)Nc3cc(C(F)(F)F)ccc3Cl)c3ccccc3n2)s1`, the Activity in assay [2] stood at 141%.

For the compound `COc1ccc(-c2cc(C(=O)NC(c3ccccc3)c3ccccc3)c3ccccc3n2)cc1OC`, the EC1.5 in assay [1] is 5.97 µM. Also, the Activity in assay [2] worked out at 276%.

For `COc1ccc(-c2cc(C(=O)Nc3ccccc3Br)c3ccccc3n2)cc1OC`, the Activity in assay [2] is 128%.

Turning to `COc1cc(NC(=O)c2cc(-c3ccc(OC)c(OC)c3)nc3ccccc23)cc(OC)c1`, in assay [2], the Activity amounted to 103%.

Regarding `COc1ccc(-c2cc(C(=O)Nc3ccccc3Cl)c3ccccc3n2)cc1OC`, the Activity in assay [2] stood at 105%.

`COc1ccc(-c2cc(C(=O)Nc3cccc4ccccc34)c3ccccc3n2)cc1OC`: the EC1.5 in assay [1] amounted to 7.44 µM. Moreover, the Activity in assay [2] was 327%.

As for `COc1ccc(-c2cc(C(=O)NCc3ccc(Cl)c(Cl)c3)c3ccccc3n2)cc1OC`, the EC1.5 in assay [1] worked out at 8.14 µM. Also, in assay [2], the Activity came out at 260%.

Take `COc1cc([N+](=O)[O-])ccc1NC(=O)c1cc(-c2ccc(OC)c(OC)c2)nc2ccccc12`: the Activity in assay [2] amounted to 101%.

In the case of `COc1ccc(-c2cc(C(=O)Nc3ccc(S(N)(=O)=O)cc3)c3ccccc3n2)cc1OC`, in assay [2], the Activity turned out to be 131%.

On to `COC(=O)c1c(NC(=O)c2cc(-c3ccc(OC)c(OC)c3)nc3ccccc23)sc(C)c1C`, for which the Activity in assay [2] is 101%.

With `COc1cccc(NC(=O)c2cc(-c3ccc(OC)c(OC)c3)nc3ccccc23)c1`, the Activity in assay [2] turned out to be 115%.

As to `COc1ccc(-c2cc(C(=O)Nc3ccc(Cl)cc3)c3ccccc3n2)cc1OC`, the Activity in assay [2] is 98.7%.

In the case of `COc1ccc(-c2cc(C(=O)NC3CCCC3)c3ccccc3n2)cc1OC`, the Activity in assay [2] is 124%.

For the compound `O=C(Nc1cc(C(F)(F)F)ccc1Cl)c1cc(-c2cccnc2)nc2ccccc12`, the Activity in assay [2] came out at 85.6%.

Consider `COc1ccc(-c2cc(C(=O)N3CCN(C)CC3)c3ccccc3n2)cc1OC`, for which the Activity in assay [2] was determined as 105%.

`O=C(Nc1cc(C(F)(F)F)ccc1Cl)c1cc(-c2ccco2)nc2ccccc12`: in assay [2], the Activity came to 141%.

Turning to `CCOC(=O)c1sc(NC(=O)c2cc(-c3ccc(OC)c(OC)c3)nc3ccccc23)nc1C`, the Activity in assay [2] stood at 90.3%.

Regarding `COc1ccc(-c2cc(C(=O)Nc3ccc(F)c([N+](=O)[O-])c3)c3ccccc3n2)cc1OC`, in assay [2], the Activity is 96.9%.

As to `COc1ccc(-c2cc(C(=O)NCc3ccccc3)c3ccccc3n2)cc1OC`, in assay [2], the Activity amounted to 107%.

As to `O=C(Nc1cccc2ccccc12)c1cc(-c2cc3ccccc3o2)nc2ccccc12`, the Activity in assay [2] was determined as 119%.

As to `COc1ccc(NC(=O)c2cc(-c3ccc(OC)c(OC)c3)nc3ccccc23)c([N+](=O)[O-])c1`, the Activity in assay [2] was 87.2%.

For the compound `COC(=O)c1c(-c2ccc(C)cc2)csc1NC(=O)c1cc(-c2ccc(OC)c(OC)c2)nc2ccccc12`, in assay [2], the Activity came out at 82.9%.

Regarding `COc1ccc(-c2cc(C(=O)Nc3cccc(Cl)c3)c3ccccc3n2)cc1OC`, in assay [2], the Activity turned out to be 104%.

Take `COc1ccc(-c2cc(C(=O)Nc3cc(S(N)(=O)=O)ccc3C)c3ccccc3n2)cc1OC`: in assay [2], the Activity came to 95.5%.

As for `O=C(Nc1cc(C(F)(F)F)ccc1Cl)c1cc(C2CCCCC2)nc2ccccc12`, the Activity in assay [2] was determined as 82.4%.

For `COc1ccc(-c2cc(C(=O)Nc3ccc(C(C)(C)C)cc3)c3ccccc3n2)cc1OC`, the Activity in assay [2] is 124%.

Consider `O=C(Nc1ccc(Cl)c(Cl)c1)c1cc(-c2cc3ccccc3o2)nc2ccccc12`, for which, in assay [2], the Activity stood at 109%.

In the case of `Cc1ccc(-c2cc(C(=O)Nc3cc(C(F)(F)F)ccc3Cl)c3ccccc3n2)c(C)c1`, the Activity in assay [2] was found to be 92.3%.

For the compound `COc1ccc(-c2cc(C(=O)Nc3ccc(F)c(F)c3)c3ccccc3n2)cc1OC`, the Activity in assay [2] is 101%.

As for `COc1ccc(-c2cc(C(=O)Nc3cccc(F)c3)c3ccccc3n2)cc1OC`, the Activity in assay [2] was 142%.

On to `CCOc1ccc(NC(=O)c2cc(-c3cc4ccccc4o3)nc3ccccc23)cc1`, for which, in assay [2], the Activity was 109%.

Take `COc1ccc(-c2cc(C(=O)NC34CC5CC(CC(O)(C5)C3)C4)c3ccccc3n2)cc1OC`: in assay [2], the Activity is 86.1%.

Take `COc1ccc(-c2cc(C(=O)Nc3ccccc3F)c3ccccc3n2)cc1OC`: in assay [2], the Activity amounted to 92.4%.

In the case of `COC(=O)c1c(NC(=O)c2cc(-c3ccc(OC)c(OC)c3)nc3ccccc23)sc2c1CCCC2`, in assay [2], the Activity is 95.2%.

On to `COc1ccc(-c2cc(C(=O)Nc3ccc(F)cc3)c3ccccc3n2)cc1OC`, for which the Activity in assay [2] came to 104%.

In the case of `COc1ccc(-c2cc(C(=O)Nc3ccc4ccccc4c3)c3ccccc3n2)cc1OC`, the Activity in assay [2] came to 139%.

With `O=C(Nc1ccc(Oc2ccccc2)cc1)c1cc(-c2cc3ccccc3o2)nc2ccccc12`, the Activity in assay [2] was 118%.

For `CCN(CC)c1ccc(NC(=O)c2cc(-c3ccc(OC)c(OC)c3)nc3ccccc23)cc1`, the Activity in assay [2] was 83.3%.

On to `COc1ccc(-c2cc(C(=O)Nc3nc4ccc(S(C)(=O)=O)cc4s3)c3ccccc3n2)cc1OC`, for which, in assay [2], the Activity amounted to 83.4%.

As to `O=C(Nc1cc(C(F)(F)F)ccc1Cl)c1cc(C2CCCC2)nc2ccccc12`, in assay [2], the Activity stood at 76.4%.

On to `COc1ccc(-c2cc(C(=O)Nc3nc(-c4ccc(Cl)cc4)cs3)c3ccccc3n2)cc1OC`, for which the Activity in assay [2] was determined as 91%.

For `COc1ccc(-c2cc(C(=O)Nc3cc([N+](=O)[O-])ccc3Cl)c3ccccc3n2)cc1OC`, in assay [2], the Activity came out at 98.2%.

On to `COC(=O)[C@H]1C2CCC(CC2)[C@@H]1NC(=O)c1cc(-c2ccc(OC)c(OC)c2)nc2ccccc12`, for which, in assay [2], the Activity was 128%.

Turning to `CCCNC(=O)c1cc(-c2ccc(OC)c(OC)c2)nc2ccccc12`, in assay [2], the Activity was 99%.

For `COc1ccc(-c2cc(C(=O)Nc3cc(C(F)(F)F)ccc3Cl)c3ccccc3n2)cc1F`, the Activity in assay [2] is 91.2%.

On to `COc1ccc(-c2cc(C(=O)Nc3sc(C)c(C)c3C#N)c3ccccc3n2)cc1OC`, for which, in assay [2], the Activity came out at 95.1%.

For `COc1ccc(-c2cc(C(=O)Nc3ccc(F)cc3[N+](=O)[O-])c3ccccc3n2)cc1OC`, in assay [2], the Activity is 65.7%.

Regarding `COc1ccc(-c2cc(C(=O)Nc3cc(C(C)C)ccc3C)c3ccccc3n2)cc1OC`, in assay [2], the Activity is 131%.

As for `COc1ccc(-c2cc(C(=O)Nc3ccc(C(F)(F)F)cc3)c3ccccc3n2)cc1OC`, in assay [2], the Activity came to 142%.

Regarding `COc1ccc(-c2cc(C(=O)Nc3ccc(C)c(Cl)c3)c3ccccc3n2)cc1OC`, the Activity in assay [2] was 117%.

As to `CCOc1ccccc1NC(=O)c1cc(-c2ccc(OC)c(OC)c2)nc2ccccc12`, the Activity in assay [2] was found to be 95.2%.

On to `COc1ccc(-c2cc(C(=O)Nc3ccc(C)cc3)c3ccccc3n2)cc1OC`, for which, in assay [2], the Activity is 98.3%.

As to `O=C(Nc1cc(C(F)(F)F)ccc1Cl)c1cc(-c2cccs2)nc2ccccc12`, in assay [2], the Activity was 130%.
